Assay results as given in ChEMBL document CHEMBL1154052, “Design, synthesis and primary activity evaluation of L-arginine derivatives as amino-peptidase N/CD13 inhibitors” (Bioorg Med Chem, 2009).

Key:
Aminopeptidase N = molecular target: T1, Aminopeptidase N (Sus scrofa, UniProt P15145); test: Inhibition of aminopeptidase N in pig kidney microsome by spectrophotometry; assay type: microsomes
T1 sequence (P15145 whole entry): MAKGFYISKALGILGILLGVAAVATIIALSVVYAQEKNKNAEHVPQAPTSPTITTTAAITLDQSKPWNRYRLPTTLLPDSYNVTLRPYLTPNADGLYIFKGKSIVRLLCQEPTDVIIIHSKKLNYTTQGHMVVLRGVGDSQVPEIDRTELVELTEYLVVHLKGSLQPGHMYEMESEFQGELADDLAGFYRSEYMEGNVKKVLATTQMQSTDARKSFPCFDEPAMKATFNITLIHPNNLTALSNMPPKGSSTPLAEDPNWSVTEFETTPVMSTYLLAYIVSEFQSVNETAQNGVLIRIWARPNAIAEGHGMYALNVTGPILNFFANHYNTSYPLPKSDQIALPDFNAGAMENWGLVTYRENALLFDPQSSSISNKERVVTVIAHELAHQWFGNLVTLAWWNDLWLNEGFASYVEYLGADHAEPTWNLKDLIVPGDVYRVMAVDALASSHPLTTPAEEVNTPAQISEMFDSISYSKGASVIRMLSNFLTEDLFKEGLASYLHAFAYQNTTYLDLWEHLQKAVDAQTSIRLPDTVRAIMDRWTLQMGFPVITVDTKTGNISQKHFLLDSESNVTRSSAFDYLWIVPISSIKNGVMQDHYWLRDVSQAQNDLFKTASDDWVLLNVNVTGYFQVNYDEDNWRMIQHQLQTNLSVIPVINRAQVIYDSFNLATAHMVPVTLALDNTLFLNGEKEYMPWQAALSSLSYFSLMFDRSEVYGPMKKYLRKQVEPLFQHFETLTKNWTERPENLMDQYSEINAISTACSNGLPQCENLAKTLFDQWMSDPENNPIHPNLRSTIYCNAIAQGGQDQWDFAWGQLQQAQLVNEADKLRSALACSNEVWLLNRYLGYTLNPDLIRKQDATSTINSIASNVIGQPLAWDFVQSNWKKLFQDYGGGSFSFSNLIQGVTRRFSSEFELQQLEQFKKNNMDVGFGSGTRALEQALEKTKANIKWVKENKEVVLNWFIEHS
Method in brief: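 Porcine kidney microsomal aminopeptidase (4 μg/mL final) preincubated with inhibitor for 30 min at room temperature in 50 mM PBS, pH 7.2. Inhibitor solutions made in assay buffer and adjusted to pH 7.5. Substrate L-Leu-p-nitroanilide. IC50 determined.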

[1] = molecular target: 72 kDa type IV collagenase (Homo sapiens, UniProt P08253); test: Inhibition of MMP2
Method in brief: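 MMP-2 (gelatinase A) incubated with substrate and inhibitor in 50 mmol/L sodium borate, pH 8.5, 30 min at 37 °C. 0.03% TNBS then added and incubated a further 20 min. Absorbance read at 450 nm.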

[2] = Selectivity ratio of IC50 for MMP2 to IC50 for aminopeptidase N in pig kidney microsome

Chain of 72 kDa type IV collagenase (P08253 whole entry): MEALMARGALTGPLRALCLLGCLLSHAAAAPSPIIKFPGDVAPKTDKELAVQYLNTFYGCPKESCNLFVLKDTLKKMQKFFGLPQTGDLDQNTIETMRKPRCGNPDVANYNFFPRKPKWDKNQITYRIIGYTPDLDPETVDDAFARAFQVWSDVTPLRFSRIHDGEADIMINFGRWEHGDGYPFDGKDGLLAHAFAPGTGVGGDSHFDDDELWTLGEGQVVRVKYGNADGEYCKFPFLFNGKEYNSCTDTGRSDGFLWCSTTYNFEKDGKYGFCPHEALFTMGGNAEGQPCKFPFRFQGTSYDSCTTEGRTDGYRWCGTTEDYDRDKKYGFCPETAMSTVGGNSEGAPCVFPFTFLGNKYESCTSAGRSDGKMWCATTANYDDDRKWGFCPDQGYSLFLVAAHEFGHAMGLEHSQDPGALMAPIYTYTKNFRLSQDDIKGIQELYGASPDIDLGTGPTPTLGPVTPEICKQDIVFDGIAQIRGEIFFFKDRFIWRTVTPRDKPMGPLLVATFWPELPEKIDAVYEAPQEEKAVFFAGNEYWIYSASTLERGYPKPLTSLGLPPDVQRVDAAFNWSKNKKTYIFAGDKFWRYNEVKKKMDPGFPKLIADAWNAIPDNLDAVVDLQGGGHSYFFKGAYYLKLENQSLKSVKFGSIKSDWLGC

| SMILES | IC50 (Aminopeptidase N) [µM] | IC50 [1] [µM] | Ratio IC50 [2] |
| --- | --- | --- | --- |
| COc1ccc(C(=O)N[C@@H](CCCNC(N)=N[N+](=O)[O-])C(=O)NO)cc1OC | 26.9 | 346 | – |
| N=C(NCCC[C@H](NC(=O)c1ccc(Cl)cc1Cl)C(=O)NO)N[N+](=O)[O-] | 5.3 | 349 | 65.8 |
| N=C(NCCC[C@H](NC(=O)c1ccccc1Cl)C(=O)NO)N[N+](=O)[O-] | – | – | 7.3 |
| N=C(NCCC[C@H](NC(=O)c1cccs1)C(=O)NO)N[N+](=O)[O-] | – | – | 2.6 |
| N=C(NCCC[C@H](NC(=O)/C=C/c1ccccc1)C(=O)NO)N[N+](=O)[O-] | 1010 | 36.7 | 0.04 |
| N=C(NCCC[C@H](NC(=O)c1ccccc1I)C(=O)NO)N[N+](=O)[O-] | 21.9 | 176 | 8 |
| N=C(NCCC[C@H](NC(=O)c1ccc(Br)cc1)C(=O)NO)N[N+](=O)[O-] | – | – | 1.1 |
| N=C(NCCC[C@H](NC(=O)c1cccc([N+](=O)[O-])c1)C(=O)NO)N[N+](=O)[O-] | 43.4 | 102 | 2.3 |
| N=C(NCCC[C@H](NC(=O)c1cccc(Cl)c1)C(=O)NO)N[N+](=O)[O-] | 202 | 89.2 | 0.4 |
| N=C(NCCC[C@H](NC(=O)c1ccccc1)C(=O)NO)N[N+](=O)[O-] | 80.6 | 693 | 8.6 |
| COc1ccc(C(=O)N[C@@H](CCCNC(=N)N[N+](=O)[O-])C(=O)NO)cc1 | – | – | 5.4 |
| N=C(NCCC[C@H](NC(=O)CCc1ccccc1)C(=O)NO)N[N+](=O)[O-] | 332 | 1640 | 4.9 |
| COc1ccc(C(=O)N[C@@H](CCCNC(N)=N[N+](=O)[O-])C(=O)NO)cc1 | 60.2 | 322 | – |
| N=C(NCCC[C@H](NC(=O)c1ccc([N+](=O)[O-])cc1)C(=O)NO)N[N+](=O)[O-] | 15.9 | 204 | 12.8 |
| COc1cc(C(=O)N[C@@H](CCCNC(N)=N[N+](=O)[O-])C(=O)NO)cc(OC)c1OC | 271 | 41.1 | – |
| Cc1ccc(S(=O)(=O)N[C@@H](CCCNC(=N)N[N+](=O)[O-])C(=O)NO)cc1 | – | – | 0.3 |
| NC(=N[N+](=O)[O-])NCCC[C@H](NC(=O)Cc1ccccc1)C(=O)NO | 1660 | 8.7 | – |
| N=C(NCCC[C@H](NC(=O)c1ccc(Br)c([N+](=O)[O-])c1)C(=O)NO)N[N+](=O)[O-] | – | – | 46.3 |

| SMILES | IC50 (Aminopeptidase N) [µM] | IC50 [1] [µM] | Ratio IC50 [2] |
| --- | --- | --- | --- |
| NC(=N[N+](=O)[O-])NCCC[C@H](NC(=O)c1ccc(Br)c([N+](=O)[O-])c1)C(=O)NO | 5.1 | 236 | – |
| NC(=N[N+](=O)[O-])NCCC[C@H](NC(=O)c1ccccc1Cl)C(=O)NO | 20.4 | 150 | – |
| N=C(NCCC[C@H](NC(=O)c1ccc2ccccc2c1)C(=O)NO)N[N+](=O)[O-] | – | – | 5.9 |
| N=C(NCCC[C@H](NC(=O)c1ccc(Cl)c(Cl)c1)C(=O)NO)N[N+](=O)[O-] | 33.5 | 194 | 5.8 |
| COc1cccc(C(=O)N[C@@H](CCCNC(=N)N[N+](=O)[O-])C(=O)NO)c1 | 16.5 | 151 | 9.1 |
| Cc1ccc(S(=O)(=O)N[C@@H](CCCNC(N)=N[N+](=O)[O-])C(=O)NO)cc1 | 109 | 28.9 | – |
| N=C(NCCC[C@H](NC(=O)c1ccc(Cl)cc1)C(=O)NO)N[N+](=O)[O-] | 215 | 238 | 1.1 |
| N=C(NCCC[C@H](NC(=O)Cc1ccccc1)C(=O)NO)N[N+](=O)[O-] | – | – | 0.05 |
| NC(=N[N+](=O)[O-])NCCC[C@H](NC(=O)c1cccs1)C(=O)NO | 85.7 | 226 | – |
| NC(=N[N+](=O)[O-])NCCC[C@H](NS(=O)(=O)c1ccccc1)C(=O)NO | 60.2 | 100 | – |
| NC(=N[N+](=O)[O-])NCCC[C@H](NC(=O)c1ccc(Br)cc1)C(=O)NO | 443 | 484 | – |
| COc1ccccc1C(=O)N[C@@H](CCCNC(=N)N[N+](=O)[O-])C(=O)NO | 78.4 | 253 | 3.2 |
| COc1ccc(C(=O)N[C@@H](CCCNC(=N)N[N+](=O)[O-])C(=O)NO)cc1OC | – | – | 12.8 |
| NC(=N[N+](=O)[O-])NCCC[C@H](NC(=O)c1ccc2ccccc2c1)C(=O)NO | 14.6 | 85.5 | – |
| COc1cc(C(=O)N[C@@H](CCCNC(=N)N[N+](=O)[O-])C(=O)NO)cc(OC)c1OC | – | – | 0.2 |
| Cc1cccc(C(=O)N[C@@H](CCCNC(=N)N[N+](=O)[O-])C(=O)NO)c1 | 42.8 | 623 | 14.6 |
| N=C(NCCC[C@H](NS(=O)(=O)c1ccccc1)C(=O)NO)N[N+](=O)[O-] | – | – | 1.7 |
| Cc1ccccc1C(=O)N[C@@H](CCCNC(=N)N[N+](=O)[O-])C(=O)NO | 221 | 2070 | 9.3 |
